Laboratory results as given in ChEMBL document CHEMBL1125331, “6-Hydroxy-3-n-propyl-2,3,4,5-tetrahydro-1H-3-benzazepine and analogs: new centrally acting 5-HT1A receptor agonists” (J Med Chem, 1992).

Assays:
Rattus norvegicus [1] = test: Effect evaluated in vivo on 5-HTP accumulation in corpus striatum after subcutaneous administration; assay type: functional; conditions: sc
Outline: (§1)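 Male Sprague-Dawley rats (200–300 g) were pretreated with reserpine 5 mg/kg sc 18 h beforehand. Test drug was given at neutral pH, 5 mL/kg. Aromatic amino acid decarboxylase was blocked with NSD 1015. 5-HTP in the dissected brain region was assayed by HPLC with electrochemical detection.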

Rattus norvegicus [2] = test: Effect evaluated in vivo on 5-HTP accumulation in corpus striatum at a dose 0.39 umol/kg (s.c.); assay type: functional; outline: as §1
Rattus norvegicus [3] = test: Effect evaluated in vivo on 5-HTP accumulation in corpus striatum at a dose 6.25 umol/kg (s.c.); assay type: functional; outline: as §1
[4] = molecular target: T1, 5-hydroxytryptamine receptor 1A (Rattus norvegicus, UniProt P19327); test: Inhibitory activity against 5-hydroxytryptamine 1A receptor in rats, using [3H]8-OH-DPAT as radioligand
T1 sequence (P19327 whole entry): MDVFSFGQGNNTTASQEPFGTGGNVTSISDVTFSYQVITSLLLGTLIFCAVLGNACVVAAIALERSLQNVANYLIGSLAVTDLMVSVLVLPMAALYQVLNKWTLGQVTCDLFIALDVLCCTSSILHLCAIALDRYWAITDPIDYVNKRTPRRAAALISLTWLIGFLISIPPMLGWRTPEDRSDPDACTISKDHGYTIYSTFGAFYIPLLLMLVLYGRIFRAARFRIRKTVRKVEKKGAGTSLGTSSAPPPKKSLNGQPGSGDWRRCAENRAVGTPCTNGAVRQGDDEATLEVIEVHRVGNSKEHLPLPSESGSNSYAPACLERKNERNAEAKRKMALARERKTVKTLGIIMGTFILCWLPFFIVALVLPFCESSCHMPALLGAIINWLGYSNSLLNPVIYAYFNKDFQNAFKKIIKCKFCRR
Outline: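 Rat whole-brain membranes (minus brainstem and cerebellum) in 50 mM Tris pH 8.0 with 120 mM NaCl, 4 mM CaCl2, 4 mM MgCl2 and 10 μM pargyline. Rapid filtration, then scintillation counting. Nonspecific binding defined with 10 μM 5-HT. IC50 by semi-log plot and linear regression.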

Rattus norvegicus [5] = test: Effect evaluated in vivo on NE synthesis in NE-rich hemispheres at a 0.39 dose uM/kg(sc); assay type: functional
Outline: (§2)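 Rats pretreated with reserpine 5 mg/kg sc 18 h before received test compound sc at 5 mL/kg in neutral solution. After decarboxylase inhibition with NSD 1015, dopa accumulation in hemispheres (mainly cortex) was measured by HPLC-electrochemical detection as an index of NE synthesis. Dose-response used 4–6 dose levels, n = 4.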

Rattus norvegicus [6] = test: Effect evaluated in vivo on NE synthesis in NE-rich hemispheres after subcutaneous administration; assay type: functional; conditions: sc; outline: as §2
Rattus norvegicus [7] = test: Effect evaluated in vivo on 5-HTP accumulation in limbic system at a dose 25 umol/kg (s.c.); assay type: functional
Outline: (§3)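 Male Sprague-Dawley rats (200–300 g) were pretreated with reserpine 5 mg/kg sc 18 h before. Test compound was given sc at 5 mL/kg in neutral solution. 5-HT synthesis rate was indexed by […] 5-HTP accumulation after decarboxylase inhibition with NSD 1015, measured by HPLC-electrochemical detection. Dose-response used 4–6 dose levels, n = 4.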

D(2) dopamine receptor = D(2) dopamine receptor (Rattus norvegicus, UniProt P61169); test: Inhibitory activity against Dopamine receptor D2 in rats using [3H]spiperone as radioligand
Outline: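 Rat striatal membranes in 50 mM potassium phosphate buffer pH 7.4 were incubated with 0.5 nM [3H]spiperone for 10 min at 37 °C. Specific binding was defined with 10 μM 6,7-ADTN.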

Rattus norvegicus [8] = test: Effect evaluated in vivo on 5-HTP accumulation in limbic system at a dose 6.25 umol/kg (s.c.); assay type: functional; outline: as §3
Rattus norvegicus [9] = test: Effect evaluated in vivo on NE synthesis in NE-rich hemispheres at a 0.20 dose uM/kg(sc); assay type: functional; outline: as §2
Rattus norvegicus [10] = test: Effect evaluated in vivo on NE synthesis in NE-rich hemispheres at a 25 dose uM/kg(sc); assay type: functional; outline: as §2
Rattus norvegicus [11] = test: Effect evaluated in vivo on 5-HTP accumulation in corpus striatum at a dose 0.20 umol/kg (s.c.); assay type: functional; outline: as §1
Rattus norvegicus [12] = test: Effect evaluated in vivo on 5-HTP accumulation in limbic system at a dose 1.56 umol/kg (s.c.); assay type: functional; outline: as §3
Rattus norvegicus [13] = test: Effect evaluated in vivo on 5-HTP accumulation in limbic system at a dose 0.39 umol/kg (s.c.); assay type: functional; outline: as §1
Rattus norvegicus [14] = test: Effect evaluated in vivo on 5-HTP accumulation in corpus striatum at a dose 25 umol/kg (s.c.); assay type: functional; outline: as §1
Rattus norvegicus [15] = test: Effect evaluated in vivo on 5-HTP accumulation in limbic system after subcutaneous administration; assay type: functional; conditions: sc; outline: as §1
Rattus norvegicus [16] = test: Effect evaluated in vivo on NE synthesis in NE-rich hemispheres at a 1.56 dose uM/kg(sc); assay type: functional; outline: as §2
Rattus norvegicus [17] = test: Effect evaluated in vivo on 5-HTP accumulation in limbic system at a dose 0.20 umol/kg (s.c.); assay type: functional; outline: as §1
Rattus norvegicus [18] = test: The compound was tested in vivo for locomotor activity in rats at 25 umol/kg after subcutaneous administration; assay type: functional
Outline: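 Male Sprague-Dawley rats received reserpine 5 mg/kg sc in the neck 18 h before testing. Test compound was given sc in the neck (n = 4). Rats were placed singly in photocell motility meters immediately after dosing, and counts were accumulated over 30 min (tests 9 a.m.–1 p.m.). Gross behaviour, including 5-HT syndrome, was observed throughout.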

Rattus norvegicus [19] = test: Effect evaluated in vivo on NE synthesis in NE-rich hemispheres at a 6.25d ose uM/kg(sc); assay type: functional; outline: as §2
Rattus norvegicus [20] = test: Effect evaluated in vivo on 5-HTP accumulation in limbic system at a dose 0.78 umol/kg (s.c.); assay type: functional; outline: as §1
Rattus norvegicus [21] = test: Effect evaluated in vivo on 5-HTP accumulation in NE-rich hemispheres at a 50 dose uM/kg(sc); assay type: functional; outline: as §1
Rattus norvegicus [22] = test: Effect evaluated in vivo on 5-HTP accumulation in NE-rich hemispheres at a 3.1 dose uM/kg(sc); assay type: functional; outline: as §1
Rattus norvegicus [23] = test: Effect evaluated in vivo on 5-HTP accumulation in limbic system at a dose 3.1 umol/kg (s.c.); assay type: functional; outline: as §3
Rattus norvegicus [24] = test: Effect evaluated in vivo on 5-HTP accumulation in corpus striatum at a dose 3.1 umol/kg (s.c.); assay type: functional; outline: as §1
Rattus norvegicus [25] = test: Effect evaluated in vivo on 5-HTP accumulation in NE-rich hemispheres at a 0.78 dose uM/kg(sc); assay type: functional; outline: as §1
Rattus norvegicus [26] = test: The compound was tested in vivo for locomotor activity in rats at 0.2 umol/kg after subcutaneous administration
Rattus norvegicus [27] = test: Effect evaluated in vivo on 5-HTP accumulation in corpus striatum at a dose 50 umol/kg (s.c.); assay type: functional; outline: as §1
Rattus norvegicus [28] = test: Effect evaluated in vivo on 5-HTP accumulation in corpus striatum at a dose 12.5 umol/kg (s.c.); assay type: functional; outline: as §1
Rattus norvegicus [29] = test: Effect evaluated in vivo on 5-HTP accumulation in NE-rich hemispheres at a 12.5 dose uM/kg(sc); assay type: functional; outline: as §1
Rattus norvegicus [30] = test: Effect evaluated in vivo on 5-HTP accumulation in limbic system at a dose 12.5 umol/kg (s.c.); assay type: functional; outline: as §3
Rattus norvegicus [31] = test: Effect evaluated in vivo on 5-HTP accumulation in limbic system at a dose 50 umol/kg (s.c.); assay type: functional; outline: as §3
Rattus norvegicus [32] = test: Effect evaluated in vivo on 5-HTP accumulation in NE-rich hemispheres at a 0.20 dose uM/kg(sc); assay type: functional; outline: as §1
Rattus norvegicus [33] = test: Effect evaluated in vivo on 5-HTP accumulation in corpus striatum at a dose 0.78 umol/kg (s.c.); assay type: functional; outline: as §1
Rattus norvegicus [34] = test: Effect evaluated in vivo on 5-HTP accumulation in limbic system at a dose 0.80 umol/kg (s.c.); assay type: functional; outline: as §3
Rattus norvegicus [35] = test: Effect evaluated in vivo on 5-HTP accumulation in NE-rich hemispheres at a 0.80 dose uM/kg(sc); assay type: functional; outline: as §1
Rattus norvegicus [36] = test: Effect evaluated in vivo on 5-HTP accumulation in NE-rich hemispheres after subcutaneous administration; assay type: functional; conditions: sc; outline: as §1
Rattus norvegicus [37] = test: Effect evaluated in vivo on 5-HTP accumulation in corpus striatum at a dose 0.80 umol/kg (s.c.); assay type: functional; outline: as §1

Chain of D(2) dopamine receptor (P61169 whole entry): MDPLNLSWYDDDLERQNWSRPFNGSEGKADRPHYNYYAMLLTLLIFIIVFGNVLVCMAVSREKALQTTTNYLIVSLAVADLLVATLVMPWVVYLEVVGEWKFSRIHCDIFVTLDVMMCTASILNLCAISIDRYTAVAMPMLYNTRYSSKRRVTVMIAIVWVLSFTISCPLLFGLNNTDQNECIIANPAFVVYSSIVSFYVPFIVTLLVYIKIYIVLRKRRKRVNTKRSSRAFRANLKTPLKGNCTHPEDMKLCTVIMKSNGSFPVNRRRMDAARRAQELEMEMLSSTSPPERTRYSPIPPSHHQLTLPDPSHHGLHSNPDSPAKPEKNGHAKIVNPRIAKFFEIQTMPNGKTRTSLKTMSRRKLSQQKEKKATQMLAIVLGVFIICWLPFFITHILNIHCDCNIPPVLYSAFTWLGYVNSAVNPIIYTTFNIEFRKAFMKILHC

SMILES | ED50 (Rattus norvegicus [1]) [µmol/kg] | IC50 [4] [nM] | IC50 (D(2) dopamine receptor) [µM] | Control (Rattus norvegicus [11]) [%] | ED50 (Rattus norvegicus [15]) [µmol/kg] | Control (Rattus norvegicus [17]) [%] | Control (Rattus norvegicus [21]) [%] | Control (Rattus norvegicus [23]) [%] | Control (Rattus norvegicus [24]) [%] | Locomotor activity (Rattus norvegicus [26]) | Control (Rattus norvegicus [27]) [%] | Control (Rattus norvegicus [28]) [%] | Control (Rattus norvegicus [29]) [%] | Control (Rattus norvegicus [30]) [%] | Control (Rattus norvegicus [31]) [%] | further results
CCCN1CCc2cccc(O)c2CC1 | 2.2 | 81 | > 100 | 125 | 1.3 | 117 |  |  |  |  |  |  |  |  |  | Control (Rattus norvegicus [2]): 135%; Control (Rattus norvegicus [3]): 67%; Control (Rattus norvegicus [5]): 129%; ED50 (Rattus norvegicus [6]): 1.4 µmol/kg; Control (Rattus norvegicus [7]): 76%; Control (Rattus norvegicus [8]): 51%; Control (Rattus norvegicus [9]): 115%; Control (Rattus norvegicus [10]): 72%; Control (Rattus norvegicus [12]): 70%; Control (Rattus norvegicus [13]): 129%; Control (Rattus norvegicus [14]): 75%; Control (Rattus norvegicus [16]): 73%; Locomotor activity (Rattus norvegicus [18]): 102; Control (Rattus norvegicus [19]): 53%
COc1cccc2c1CCN(C)CC2 |  | 480 | 2.3 | 98 |  | 110 | 80 | 108 | 89 | 8 | 72 | 74 | 76 | 86 | 67 | Control (Rattus norvegicus [20]): 93%; Control (Rattus norvegicus [22]): 93%; Control (Rattus norvegicus [25]): 81%; Control (Rattus norvegicus [32]): 126%; Control (Rattus norvegicus [33]): 97%
CCCCN1CCc2ccc(O)cc2CC1 |  |  |  |  |  |  | 114 |  |  |  | 106 |  |  |  | 119 | 
CCN1CCc2cccc(O)c2CC1 | 6.5 | 630 | 14 |  | 5 |  | 48 | 89 | 96 | 31 | 54 | 56 | 49 | 48 | 46 | Control (Rattus norvegicus [34]): 99%; Control (Rattus norvegicus [35]): 108 µM/kg; ED50 (Rattus norvegicus [36]): 6 µmol/kg; Control (Rattus norvegicus [37]): 100%
